This note sets out measurements from ChEMBL document CHEMBL1149549, “Orally active antimalarials: synthesis and bioevaluation of a new series of steroid-based 1,2,4-trioxanes against multi-drug resistant malaria in mice” (Bioorg Med Chem Lett, 2007).

In series [1] the test system is Plasmodium yoelii. As to the kind of experiment: Antimalarial activity as reduced parasitaemia (%) against multidrug-resistant Plasmodium yoelii infected Swiss mice (Mus musculus) at 48 mg/kg peroral dose after 4 days. The class given is functional. Further details: scale not given: the % may be the effect or the level left; call rule not given here. The settings on record: route oral. The method in brief:
(§1)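 Colony-bred Swiss mice (25 ± 1 g) inoculated with 1×10^6 parasitized RBC on day 0, five per dose group. Dosed orally in groundnut oil (0.1 ml), days 0–3, as two divided doses daily. Parasitaemia read from thin blood smears. Day-4 suppression = [(C−T)/C]×100 against the control group; 100% means parasites below the detection limit. β-Arteether was the positive control.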

The subject of series [2] is Plasmodium yoelii. As to the kind of experiment: Antimalarial activity as reduced parasitaemia (%) against multidrug-resistant Plasmodium yoelii infected Swiss mice (Mus musculus) at 96 mg/kg peroral dose after 4 days. The class given is functional. Details: scale not given: the % may be the effect or the level left. Conditions: route oral. The method in brief: as §1

The subject of series [3] is Mus musculus. Description: Survival of multidrug-resistant Plasmodium yoelii infected Swiss mice (Mus musculus) at 96 mg/kg, perorally after 28 days. The class given is ADME, organism-based. Further details: dose 96 mg/kg, route oral. Conditions: in vivo, po, 672 h. The method in brief: (§2)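 Swiss mice (25 ± 1 g) infected on day 0 with 1×10^6 parasitized RBC, five per dose. Given the drug orally in groundnut oil (0.1 ml), split into two daily doses on days 0–3. Parasitaemia followed by thin blood smears from day 4 to 28. Mice surviving beyond day 28 were scored as protected, expressed as the percent of treated mice. β-Arteether was the positive control.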

Series [4] deals with Mus musculus. Description: Survival of multidrug-resistant Plasmodium yoelii infected Swiss mice (Mus musculus) at 48 mg/kg, perorally after 28 days. Format: ADME, organism-based. Conditions: in vivo, po, 672 h. Details: dose 48 mg/kg, route oral. The method in brief:
as §2

Series [5] has as its system Plasmodium yoelii. Description: Antimalarial activity as reduced parasitaemia (%) against multidrug-resistant Plasmodium yoelii infected Swiss mice (Mus musculus) at 24 mg/kg peroral dose after 4 days. The class given is functional. Further details: scale not given: the % may be the effect or the level left. Conditions: route oral.

For `C=C(c1ccc(Br)cc1)C1COC2(CC[C@@]3(C)C(CC[C@H]4[C@@H]5CC[C@H](C(C)=O)[C@@]5(C)CC[C@@H]43)C2)OO1` (stereo partly specified), the Activity in series [1] and in series [2] was 100% each time.

As for `C=C(c1ccc(OC)cc1)C1COC2(CC[C@@]3(C)C(CC[C@@H]4[C@@H]3CC[C@@]3(C)[C@H]4OCC34CC[C@@H](C)CO4)C2)OO1` (stereo partly specified), the Activity in series [2] is listed as 36.1%; in series [3], “Not Active”.

In the case of `C=C(c1ccccc1)C1COC2(CC[C@@]3(C)C(CC[C@H]4[C@@H]5CC[C@H](C(C)=O)[C@@]5(C)CC[C@@H]43)C2)OO1` (stereo partly specified), the Activity in series [1] and in series [2] was 100% each time.

As to `C=C(c1ccc(OC)cc1)C1COC2(CC[C@@]3(C)C(CC[C@H]4[C@@H]5CC[C@H](C(C)=O)[C@@]5(C)CC[C@@H]43)C2)OO1` (stereo partly specified), the Activity is listed as 100% in series [1], 100% in series [2] and “Active” in series [3].

Take `CCO[C@H]1O[C@@H]2O[C@@]3(C)CC[C@H]4[C@H](C)CC[C@@H]([C@H]1C)[C@@]24OO3` [ARTEMOTIL]: the Activity in series [1] is recorded as 100%; in series [4] it was “Active”; in series [5], 100%.

As for `C=C(c1ccc(F)cc1)C1COC2(CC[C@@]3(C)C(CC[C@H]4[C@@H]5CC[C@H]([C@H](C)CCCC(C)C)[C@@]5(C)CC[C@@H]43)C2)OO1` (stereo partly specified), the Activity is given as 14.8% in series [2] and “Not Active” in series [3].

Consider `C=C(c1ccc(F)cc1)C1COC2(CC[C@@]3(C)C(CC[C@H]4[C@@H]5CC[C@H](C(C)=O)[C@@]5(C)CC[C@@H]43)C2)OO1` (stereo partly specified), for which the Activity in series [1] and in series [2] was 100% throughout.

For `C=C(c1ccc(Cl)cc1)C1COC2(CC[C@@]3(C)C(CC[C@H]4[C@@H]5CC[C@H]([C@H](C)CCCC(C)C)[C@@]5(C)CC[C@@H]43)C2)OO1` (stereo partly specified), the Activity was 43.4% in series [2] and “Not Active” in series [3].

For `C=C(c1ccc(F)cc1)C1COC2(CC[C@@]3(C)C(CC[C@@H]4[C@@H]3CC[C@@]3(C)[C@H]4OCC34CC[C@@H](C)CO4)C2)OO1` (stereo partly specified), the Activity is recorded as 45.1% in series [2] and “Not Active” in series [3].

As for `C=C(c1ccc(C)cc1)C1COC2(CC[C@@]3(C)C(CC[C@H]4[C@@H]5CC[C@H]([C@H](C)CCCC(C)C)[C@@]5(C)CC[C@@H]43)C2)OO1` (stereo partly specified), the Activity in series [2] is reported as 27.4%; in series [3], “Not Active”.

Take `C=C(c1ccc(Cl)cc1)C1COC2(CC[C@@]3(C)C(CC[C@H]4[C@@H]5CC[C@H](C(C)=O)[C@@]5(C)CC[C@@H]43)C2)OO1` (stereo partly specified): the Activity in series [1] and in series [2] was 100% in each case.

Consider `C=C(c1ccc(Cl)cc1)C1COC2(CC[C@@]3(C)C(CC[C@@H]4[C@@H]3CC[C@@]3(C)[C@H]4OCC34CC[C@@H](C)CO4)C2)OO1` (stereo partly specified), for which the Activity was 71.7% in series [2] and “Not Active” in series [3].

Consider `C=C(c1ccc(C)cc1)C1COC2(CC[C@@]3(C)C(CC[C@H]4[C@@H]5CC[C@H](C(C)=O)[C@@]5(C)CC[C@@H]43)C2)OO1` (stereo partly specified), for which the Activity in series [1] and in series [2] was 100% throughout.

As to `C=C(c1ccc(OC)cc1)C1COC2(CC[C@@]3(C)C(CC[C@H]4[C@@H]5CC[C@H]([C@H](C)CCCC(C)C)[C@@]5(C)CC[C@@H]43)C2)OO1` (stereo partly specified), the Activity in series [2] was 53.5%; in series [3] it was “Not Active”.

With `C=C(c1ccc(Br)cc1)C1COC2(CC[C@@]3(C)C(CC[C@H]4[C@@H]5CC[C@H]([C@H](C)CCCC(C)C)[C@@]5(C)CC[C@@H]43)C2)OO1` (stereo partly specified), the Activity was 26.1% in series [2] and “Not Active” in series [3].

For the compound `C=C(c1ccc(C)cc1)C1COC2(CC[C@@]3(C)C(CC[C@@H]4[C@@H]3CC[C@@]3(C)[C@H]4OCC34CC[C@@H](C)CO4)C2)OO1` (stereo partly specified), the Activity in series [2] is 50.7%; in series [3] it was “Not Active”.

With `C=C(c1ccccc1)C1COC2(CC[C@@]3(C)C(CC[C@@H]4[C@@H]3CC[C@]3(C)C([C@H](C)CCCC(C)C)CC[C@@H]43)C2)OO1` (stereo partly specified), the Activity in series [2] is on record as 73%; in series [3], “Not Active”.
